In ChEMBL document CHEMBL1149894, “Glycosidic constituents of the tubers of Gymnadenia conopsea” (J Nat Prod, 2008):
The source made the active and inactive calls. No cut-off for these calls is given here.

How the values were obtained:
[1] = target: T1, Acetylcholinesterase (Rattus norvegicus) (UniProt P37136); assay: Inhibition of rat brain AChE at 10 uM by Ellman method
T1 sequence (whole entry): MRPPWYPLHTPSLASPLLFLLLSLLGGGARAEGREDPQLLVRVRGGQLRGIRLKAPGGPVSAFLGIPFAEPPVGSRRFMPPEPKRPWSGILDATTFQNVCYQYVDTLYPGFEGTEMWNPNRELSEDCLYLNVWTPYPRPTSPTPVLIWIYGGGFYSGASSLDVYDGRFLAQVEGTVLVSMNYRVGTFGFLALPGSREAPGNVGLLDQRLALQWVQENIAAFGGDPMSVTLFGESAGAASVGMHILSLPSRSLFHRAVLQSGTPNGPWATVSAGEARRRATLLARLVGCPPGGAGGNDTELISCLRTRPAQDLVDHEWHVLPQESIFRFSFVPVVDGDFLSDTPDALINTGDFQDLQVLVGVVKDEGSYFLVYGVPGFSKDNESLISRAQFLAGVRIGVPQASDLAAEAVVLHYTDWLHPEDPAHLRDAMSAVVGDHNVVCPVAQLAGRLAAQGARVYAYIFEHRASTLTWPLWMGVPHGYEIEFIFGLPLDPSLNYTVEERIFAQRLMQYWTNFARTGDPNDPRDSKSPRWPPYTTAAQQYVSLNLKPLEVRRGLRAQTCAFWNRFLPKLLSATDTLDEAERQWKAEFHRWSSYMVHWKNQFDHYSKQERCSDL
Procedure, shortened: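 Source: fresh rat brain homogenised in 9 volumes of ice-cold PBS, incubated with each test compound separately. Activity measured spectrophotometrically at 25 °C by the Ellman method; test compounds at 10^-5 M; donepezil as positive control; read as percent inhibition.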

[2] = target: T2, Amine oxidase [flavin-containing] B (Rattus norvegicus, UniProt P19643); assay: Inhibition of rat brain monoamine oxidase B at 10 uM
T2 sequence (P19643 whole entry): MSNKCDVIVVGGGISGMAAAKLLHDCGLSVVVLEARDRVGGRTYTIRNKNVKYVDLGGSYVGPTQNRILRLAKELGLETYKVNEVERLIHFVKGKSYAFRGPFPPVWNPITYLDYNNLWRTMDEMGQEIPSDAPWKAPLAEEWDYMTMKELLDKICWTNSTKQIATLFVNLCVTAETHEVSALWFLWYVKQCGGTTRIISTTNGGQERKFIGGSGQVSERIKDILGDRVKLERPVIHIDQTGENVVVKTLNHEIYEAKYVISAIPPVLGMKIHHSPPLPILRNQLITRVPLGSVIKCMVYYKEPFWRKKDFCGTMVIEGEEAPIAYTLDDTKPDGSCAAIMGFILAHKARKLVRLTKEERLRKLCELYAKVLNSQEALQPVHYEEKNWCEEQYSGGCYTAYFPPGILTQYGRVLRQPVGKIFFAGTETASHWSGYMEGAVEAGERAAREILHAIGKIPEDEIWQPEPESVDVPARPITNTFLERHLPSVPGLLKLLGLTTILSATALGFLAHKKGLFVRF
Procedure, shortened: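 Fresh rat brain homogenized in 9-fold volume of ice-cold PBS and incubated separately with each compound at 10^-5 M. MAO-B activity was determined by quantifying the oxidation product of benzylamine substrate. Pargyline was the positive control. The value is reported as an inhibition rate.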

Compound: CC(C)C[C@](O[C@@H]1O[C@H](CO)[C@@H](O)[C@H](O)[C@H]1O)(C(=O)OCc1ccc(O[C@@H]2O[C@H](CO)[C@@H](O)[C@H](O)[C@H]2O)cc1)C(O)C(=O)OCc1ccc(O[C@@H]2O[C@H](CO)[C@@H](O[C@H]3O[C@H](CO)[C@@H](O)[C@H](O)[C@H]3O)[C@H](O)[C@H]2O)cc1 (stereo partly drawn)
- Activity [1]: inactive
- Activity [2]: Not Active

Compound: CCOCc1ccc(O[C@@H]2O[C@H](CO)[C@@H](O)[C@H](O[C@@H]3O[C@H](CO)[C@@H](O)[C@H](O)[C@H]3O)[C@H]2O)cc1
- Activity [1]: inactive
- Activity [2]: Not Active

Compound: CC(C)C[C@](O)(C(=O)OCc1ccc(O[C@@H]2O[C@H](CO)[C@@H](O)[C@H](O)[C@H]2O)cc1)[C@H](O)C(=O)OCc1ccc(O[C@@H]2O[C@H](CO[C@@H]3O[C@H](CO)[C@@H](O)[C@H](O)[C@H]3O)[C@@H](O)[C@H](O)[C@H]2O)cc1
- Activity [1]: inactive
- Activity [2]: Not Active

Compound: OCc1ccc(O[C@@H]2O[C@H](CO)[C@@H](O)[C@H](O[C@@H]3O[C@H](CO)[C@@H](O)[C@H](O)[C@H]3O)[C@H]2O)cc1
- Activity [1]: inactive
- Activity [2]: Not Active

Compound: OCc1ccc(O[C@@H]2O[C@H](CO)[C@@H](O[C@H]3O[C@H](CO)[C@@H](O)[C@H](O)[C@H]3O)[C@H](O)[C@H]2O)cc1
- Activity [1]: inactive
- Activity [2]: Not Active

Compound: CC(C)C[C@](CC(=O)OCc1ccc(O[C@@H]2O[C@H](CO)[C@@H](O)[C@H](O)[C@H]2O)cc1)(O[C@@H]1O[C@H](CO)[C@@H](O)[C@H](O)[C@H]1O)C(=O)O
- Activity [1]: inactive
- Activity [2]: Not Active

Compound: COC(=O)[C@@H](O)[C@](O)(CC(C)C)C(=O)OCc1ccc(O[C@@H]2O[C@H](CO)[C@@H](O)[C@H](O)[C@H]2O)cc1
- Activity [1]: inactive
- Activity [2]: Not Active

Compound: OCc1ccc(O[C@@H]2O[C@H](CO)[C@@H](O[C@@H]3O[C@H](CO)[C@@H](O)[C@H](O)[C@H]3O)[C@H](O)[C@H]2O)cc1
- Activity [1]: inactive
- Activity [2]: Not Active

Compound: CC(C)C[C@](O[C@@H]1O[C@H](CO)[C@@H](O)[C@H](O)[C@H]1O)(C(=O)OCc1ccc(O[C@@H]2O[C@H](CO)[C@@H](O)[C@H](O)[C@H]2O)cc1)[C@H](O)C(=O)OCc1ccc(O[C@@H]2O[C@H](CO)[C@@H](O)[C@H](O[C@@H]3O[C@H](CO)[C@@H](O)[C@H](O)[C@H]3O)[C@H]2O)cc1
- Activity [1]: inactive
- Activity [2]: Not Active
